{
  "source": "paper PMC7263447",
  "about": "(Journal of medicinal chemistry, 2020)",
  "key": {"MDA-MB-231 cells [1]": {"system": "MDA-MB-231 cells", "experiment": "Toxicity of conjugate alone", "type": "cell-based, human", "details": "≤10 μM conjugate only, LDH release (Figure S8)"}, "MDA-MB-231 cells [2]": {"system": "MDA-MB-231 cells", "experiment": "Antibody-dependent cellular cytotoxicity with PBMCs", "type": "cell-based, human", "procedure,_shortened": "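MDA-MB-231 cells (150000) were exposed to the pH-adjusted conjugate for 5 min at 37 °C, at pH 7.4 or 6.0. After washing, they were incubated with unconjugated rabbit anti-DNP-KLH (25 μg/mL, 30 min, 4 °C). Single-donor human PBMCs were added at 50:1 in RPMI 1640 for 4 h at 37 °C. Supernatant LDH was read at 490/680 nm. Cytotoxicity % = (LDH − normal)/normal × 100. Control normal release was effector-only or target-only at pH 7.4.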"}, "MDA-MB-231 cells [3]": {"system": "MDA-MB-231 cells", "experiment": "Antibody-dependent cellular cytotoxicity with haNK cells", "type": "cell-based, human", "details": "500 nM conjugate, anti-DNP antibody, haNK effector:target 5:1, 4 h, LDH release", "procedure,_shortened": "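Targets were 150000 MDA-MB-231 cells, pulsed 5 min at 37 °C at pH 7.4 or 6.0. They were then held with 25 μg/mL rabbit anti-DNP-KLH for 30 min at 4 °C. Effectors were IL-2-maintained F176V CD16+ NK-92 (haNK) cells at 5:1 in MEMα, 4 h, 37 °C. Supernatant LDH was read at 490/680 nm. Lysis % = (LDH − normal)/normal × 100, normal being antibody plus effectors without conjugate. Mean ± SEM, n = 3–12.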"}, "MDA-MB-231 cells [4]": {"system": "MDA-MB-231 cells", "experiment": "Complement-dependent cytotoxicity", "type": "cell-based, human", "details": "1 μM conjugate, 12.5% PHS, 4 h, LDH release", "procedure,_shortened": "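Cells (240000 MDA-MB-231) were treated in suspension with 1 μM conjugate for 5 min at 37 °C, at pH 7.4 or 6.0. After washing they were opsonised with 25 μg/mL rabbit anti-DNP-KLH (30 min, 4 °C). Pooled human complement serum was added to 12.5% in DMEM for 4 h at 37 °C. Supernatant LDH was assayed in triplicate (30 min RT, 490/680 nm). Cytotoxicity is relative to antibody-only cells without peptide. Mean ± SEM, n = 3–12.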"}, "MDA-MB-231 cells [5]": {"system": "MDA-MB-231 cells", "experiment": "Antibody recruitment assay, anti-DNP-A488, flow cytometry", "type": "cell-based, human", "details": "1 μM conjugate, pH 7.4 or 6.0, 25 μg/mL anti-DNP-A488, flow cytometry, n = 3", "procedure,_shortened": "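Conjugate held at 20 μM in 5 mM sodium phosphate pH 9.0 for 1 h at RT, then diluted and pH-adjusted with citrate/PBS. Cells were washed, stained with anti-DNP-A488 rabbit polyclonal for 30 min at 4 °C, fixed in 4% PFA and read by flow cytometry. Values are fold over pH 7.4 antibody-only cells.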"}, "MDA-MB-231 cells [6]": {"system": "MDA-MB-231 cells", "experiment": "Antibody recruitment from pooled human serum", "type": "cell-based", "details": "1 μM conjugate, pH 7.4 or 6.0, 12.5% PHS, FITC-labeled anti-human IgG, n = 3"}},
  "note": "Ends that are not written are not given here. * marks the point of attachment. Dnp = O=[N+]([O-])c1ccc(*)c([N+](=O)[O-])c1",
  "data": [
    {"substance": "Dnp-KEQNPIYWARYADWLFTTPLLLLELALLVDADEGTG [Conjugate 2]", "values": [
      {"measurement": "cell lysis by conjugate only", "setting": "MDA-MB-231 cells [1]", "value": "cell lysis was not observed"},
      {"measurement": "pH selectivity of PBMC-mediated cell lysis", "setting": "MDA-MB-231 cells [2]; 1 μM conjugate, anti-DNP antibody, pH 6.0 vs 7.4", "value": "~ 2 fold"},
      {"measurement": "cell lysis with mock anti-FITC antibodies or without antibodies (PBMCs)", "setting": "MDA-MB-231 cells [2]; control, mock anti-FITC antibodies or no antibodies prior to PBMCs (Figure S7A)", "value": "cell lysis was not observed"},
      {"measurement": "cell lysis (ADCC, haNK cells), maximum efficacy", "setting": "MDA-MB-231 cells [3]", "value": "~ 40%"},
      {"measurement": "cell lysis (CDC)", "setting": "MDA-MB-231 cells [4]; pH 6.0, anti-DNP antibody", "value": 10, "unit": "%"},
      {"measurement": "toxicity (CDC)", "setting": "MDA-MB-231 cells [4]; pH 7.4, anti-DNP antibody", "value": "no toxicity at all"},
      {"measurement": "anti-DNP antibody recruitment (cellular fluorescence)", "setting": "MDA-MB-231 cells [5]", "value": "highest level of cellular fluorescence"},
      {"measurement": "antibody recruitment from serum (relative fluorescence)", "setting": "MDA-MB-231 cells [6]", "value": "significant increase in relative fluorescence at pH 6.0 compared to that at pH 7.4"}
    ]}
  ]
}
